Compound activity: PubChem BioAssay, several laboratories
Runt-SMMHC FRET = inhibitors of RUNX1 Runt–CBFb-SMMHC binding, primary screen, biochemical, FRET, Cerulean-Runt, Venus-CBFb-SMMHC, uHTS; hit rate 0.74% among 220,000; inhibition, % at 20 µM; AID 1434, 2008; Cerulean-Runt/Venus-CBFb-SMMHC FRET ratio 530/480, 1 h; Runt-related transcription factor 1 (Homo sapiens) + Core-binding factor subunit beta …;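 active = mean inhibition across duplicate retests at 20 µM reaching about 50%, limit read from the data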;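 also: 0% = DMSO wells and 100% = wells with excess untagged CBFb-SMMHC; inhibitors lower the FRET ratio by blocking Runt binding to CBFb-SMMHC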
Target sequence (Q01196 whole entry, looked up): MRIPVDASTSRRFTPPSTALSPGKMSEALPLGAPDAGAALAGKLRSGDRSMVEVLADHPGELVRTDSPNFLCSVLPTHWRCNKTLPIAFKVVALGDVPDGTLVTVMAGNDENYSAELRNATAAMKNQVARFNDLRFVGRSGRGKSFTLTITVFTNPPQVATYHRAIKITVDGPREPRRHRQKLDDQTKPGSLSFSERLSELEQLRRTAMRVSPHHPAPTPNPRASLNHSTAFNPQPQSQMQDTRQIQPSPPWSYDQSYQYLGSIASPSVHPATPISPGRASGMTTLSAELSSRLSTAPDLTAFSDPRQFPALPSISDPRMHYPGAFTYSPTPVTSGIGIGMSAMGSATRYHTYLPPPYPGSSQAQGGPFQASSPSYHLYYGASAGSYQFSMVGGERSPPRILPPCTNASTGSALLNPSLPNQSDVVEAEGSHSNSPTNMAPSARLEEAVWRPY
Target sequence (Q13951 whole entry, looked up): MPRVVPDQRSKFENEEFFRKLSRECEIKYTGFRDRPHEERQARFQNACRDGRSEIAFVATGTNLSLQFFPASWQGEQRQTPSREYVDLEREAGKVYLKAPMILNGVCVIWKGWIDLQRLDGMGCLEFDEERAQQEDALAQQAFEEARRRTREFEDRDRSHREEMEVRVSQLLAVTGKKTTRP
RanGTP-Impb inh = inhibitors of RanGTP-importin-beta interaction, primary screen, biochemical, FRET, CFP-Ran, YFP-importin-beta, homogeneous | Ran GTPase (GTP-bound) - importin-beta complex | cell-free CFP-Ran/YFP-importin-beta FRET ratio | inhibition, % (no concentration beside the values) | hit rate 1.1% among 300,000 | AID 2216, 2009;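 active = more than half of the replicate wells show a fall in the fluorescence ratio signal beyond about 16%, limit read from the data, passing the limit was not always enough; inconclusive = exactly half of the replicate wells pass the set limit; inactive = fewer than half of replicates pass the limit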;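 also: 0% = DMSO wells and 100% = Ran loaded with GDP instead of GTP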
Runt-CBFb FRET = inhibitors of RUNX1 Runt–CBFb binding, primary screen, biochemical, FRET, Cerulean-Runt, Venus-CBFb, uHTS; Runt-related transcription factor 1 (Homo sapiens) + Core-binding factor subunit beta …; Cerulean-Runt/Venus-CBFb FRET ratio 530/480, 1 h; inhibition, % at 20 µM; hit rate 0.46% among 220,000;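 active = inhibition over about 50% at 20 µM in the single-dose screen, limit read from the data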;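 also: 0% = DMSO wells and 100% = excess unlabeled CBFb competitor control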
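Doses: 20 µM compound in 1% DMSO | Material: Cerulean-labeled Runt domain protein | Amount: Each fluorescent fusion protein 100 nM | Schedule: Two 1 h room-temperature incubations shielded from light | Measured by: FRET fluorescence | Evaluation: Loss of energy transfer signal | Controls: Unlabeled CBFb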
TNF necrop inh = inhibitors of TNF-alpha triggered necroptosis, primary screen, cell-based, Jurkat FADD-/-, single concentration; Jurkat FADD-/- TNF necroptosis rescue, ATP luminescence, 24 h; 0 = TNF only, 100 = no-TNF cells; activation (protection from cell death), % at 10 µM; hit rate 0.068% among 220,000;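 active = activation, meaning protection from cell death, of at least 50% relative to plate controls; inactive = activation below 50%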;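 also: necroptosis triggered by 40 ng/mL TNF-alpha added together with compound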
Hck Nef HTS = inhibitors of Nef-activated human Hck kinase, primary screen, biochemical, Z-Lyte FRET, 384-well, Hck-YEEI. Tyrosine-protein kinase HCK (Homo sapiens), P08631. Recombinant Hck-YEEI plus Nef, Z-Lyte FRET kinase assay. inhibition, % at 20 µM. hit rate 0.68% among 220,000. AID 463187, 2010;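 active = Hck-Nef kinase inhibition above about 50%, limit read from the data; inactive = inhibition below that limit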;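 also: 0% = DMSO with Hck plus Nef and 100% = Hck alone without Nef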
zVAD death inh = inhibitors of zVAD-triggered necroptosis, primary screen, L929 cells; viability rescue, % at 10 µM; AID 1377, 2008; L929 zVAD necroptosis rescue, ATP luminescence, 24 h; with zVAD 60 µM; hit rate 0.38% among 220,000;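 active = activation, scaled between plate controls, above about 75%, limit read from the data; inactive = activation under that limit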;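 also: 0% = zVAD with DMSO and 100% = DMSO alone without zVAD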
Starred values were filed as active, the others as inactive; ? = inconclusive; . = no result shown. A selection: hits, their analogues and other compounds. The true share with any hit is near 2.1%.

SMILES	Runt-SMMHC FRET	RanGTP-Impb inh	Runt-CBFb FRET	TNF necrop inh	Hck Nef HTS	zVAD death inh
C=CCN1C(=O)/C(=C/c2ccc(N3CCOCC3)o2)C(=O)NC1=S	-51	-23	-3	-4	3	0
CCCCn1c(NS(=O)(=O)c2ccc(C)cc2)c(C(=O)OCC)c2nc3ccccc3nc21	58*	75*	10	-5	23	2
Cc1ccc(N2C(=O)NC(=O)/C(=C\c3ccc([N+](=O)[O-])o3)C2=O)cc1	-11	-3	9	0	50*	1
O=c1c2ccccc2nc(SCC2CCCCO2)n1-c1ccccc1 (configuration not stated)	0	0	-1	-2	5	1
Nc1c(C(=O)NCc2ccco2)c2nc3ccccc3nc2n1Cc1ccccc1	76*	55*	68*	-11	24	.
CCOC(=O)c1c(N)n(Cc2ccco2)c2nc3ccccc3nc12	70*	.	48	-6	35	0
CC(=NCc1ccc2c(c1)OCO2)c1c(O)n(-c2ccccc2)c(=O)[nH]c1=O	1	0	0	0	23	0
COc1ccc(CCNC(=O)c2c(N)n(CCN3CCOCC3)c3nc4ccccc4nc23)cc1OC	46	55*	19	0	47	1
COc1ccc2c3c1OC1C(O)C=CC4C(C2)[N+](C)(C)CCC341 (configuration not stated)	.	0	.	.	.	.
Cc1ccc(/C=C2/C(=O)NC(=O)N(CCc3ccc(F)cc3)C2=O)o1	2	5	5	-4	16	0
OC(Cn1c2ccccc2c2ccccc21)C[n+]1cccc2ccccc21 (configuration not stated)	2	6	-3	-3	-1	0
Nc1c(C(=O)NCc2ccco2)c2nc3ccccc3nc2n1CCN1CCOCC1	81*	46*	41	-5	34	1
NC1=NC(c2cccnc2)n2c(nc3ccccc32)N1 (configuration not stated)	0	0	2	-1	12	0
N#Cc1c(N2CCNCC2)nc(-c2ccco2)c2c1CCCC2	1	3	0	-10	67*	-1
CC(C)CCOC(=O)c1c(N)n(CC2CCCO2)c2nc3ccccc3nc12 (configuration not stated)	65*	11	22	-7	16	0
N#CC1=C(N)Oc2cc(O)ccc2C1c1ccc2c(c1)OCO2 (configuration not stated)	90*	67*	21	-3	-29	-1
O=C(O)CCn1cc(C=C2C(=O)NC(=S)NC2=O)c(-c2cc3ccccc3oc2=O)n1	23	4	21	-1	48	6
O=C(c1cccc2ccccc12)C1CCCN(C2CCC2)C1 (configuration not stated)	-2	6	0	1	0	0
CC(C)CCn1c(N)c(C(=O)OCC2CCCO2)c2nc3ccccc3nc21 (configuration not stated)	82*	?	38	-4	32	3
COc1ccc(Cn2c(N)c(C(=O)NCc3ccco3)c3nc4ccccc4nc32)cc1	100*	61*	49	-3	35	0
COc1ccc2ccccc2c1CNCCc1ccccc1	.	4	.	.	.	.
CCCCn1c(N)c(C(=O)OCC2CCCO2)c2nc3ccccc3nc21 (configuration not stated)	106*	?	41	-2	26	3
Cc1nn(Cc2ccc(Cl)cc2Cl)c(Cl)c1C(=O)NC1CCCc2ccccc21 (configuration not stated)	0	-1	-2	2	2	3
COc1ccc(N2C(=O)NC(=O)/C(=C/c3ccc([N+](=O)[O-])s3)C2=O)cc1	30	?	23	-24	19	-1
CN(C)c1ccc(/C=C2/C(=N\O)C3CCN2CC3)cc1	29	57*	1	5	-8	1
SMILES	Runt-SMMHC FRET	RanGTP-Impb inh	Runt-CBFb FRET	TNF necrop inh	Hck Nef HTS	zVAD death inh
COCCNC(=O)CN1C(=O)CN=C(c2ccccc2)c2ccccc21	0	?	2	1	2	0
CCCCn1c(NC(=O)c2ccco2)c(C(=O)OCC)c2nc3ccccc3nc21	60*	71*	18	-11	14	0
O=C(C1CC(=O)N(c2ccc(F)c(Cl)c2)C1)N1CCC2(CC1)OCCO2 (configuration not stated)	1	-1	0	-3	0	0
CCc1c(-c2ccccc2)nc2ccccc2c1C(=O)N1CCC2(CC1)OCCO2	.	3	.	.	.	.
O=C1NC(=S)N(Cc2ccco2)C(=O)/C1=C\c1cccs1	25	.	42	-1	97*	-1
O=C(/C=C/c1ccc2c(c1)OCO2)c1c(O)n(CCc2ccccc2)c(=O)[nH]c1=O	0	1	-2	-5	16	0
N/C(=N\[N+](=O)[O-])N1CCN(C(=O)c2ccccn2)CC1	.	4	.	.	.	.
CCCCCn1c(N)c(C(=O)NCCN2CCOCC2)c2nc3ccccc3nc21	94*	60*	1	-10	46	0
COc1ccc2c3c([nH]c2c1)C(C)=NCC3	73*	62*	4	6	-13	13
Cc1cccn2c(=O)c3cc(C(=O)N4CCC5(CC4)OCCO5)n(C)c3nc12	83*	3	29	-10	54*	0
Cc1nn(Cc2ccccc2)c(C)c1C(=O)NC1CCCc2ccccc21 (configuration not stated)	3	-2	1	-1	3	1
C=C1C(=O)O[C@@H]2C[C@@H](C)[C@@H]3C=CC(=O)[C@@]3(C)[C@@H](O)[C@H]12	1	0	3	53*	18	94*
Oc1cc2c(cc1O)[C@H]1c3ccccc3CN[C@@H]1CC2	56*	1	35	.	.	.
CN(C)c1ccc(/C=C2/C(=O)NC(=O)N(Cc3ccco3)C2=O)cc1	16	0	38	0	1	1
CCCCOCCCn1c(N)c(C(=O)OCCOC)c2nc3ccccc3nc21	103*	?	44	-1	30	0
Cc1nn(Cc2ccccc2)c(C)c1C(=O)NCc1ccccc1	-1	-6	-1	0	16	0
COc1ccc(N2C(=O)/C(=C/c3cccs3)C(=O)NC2=S)cc1	26	8	24	-14	21	-1
O=C1NC(=O)N(CCC2=CCCCC2)C(=O)/C1=C\c1cccs1	10	-4	11	1	51*	-1
